Blank lines part the entries; values can stand above or below the molecule they belong to.
Experiments:
[1] = Inhibition of bovine mitochondrial MC1; design: species or system Bos taurus
Method in brief: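 Submitochondrial particles were sonicated from bovine heart mitochondria, final 45 µg/mL. Medium was 50 mM K2HPO4 pH 7.4, 0.4 µM antimycin A and 2 mM KCN. Inhibitor preincubated 4 min at varying concentrations. Reaction started with 100 µM decyl ubiquinone and 50 µM NADH at 37 °C. NADH oxidation read at 340 nm for 120 s. IC50 is 50% inhibition, referenced to a concurrent rotenone standard.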

Blood [2] = test: Biodistribution in Sprague-Dawley rat blood at 15 uCi, iv after 120 mins; assay type: ADME, organism-based; settings: in vivo, 2 h
Method in brief: (§1)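 Male SD rats (300-400 g) anesthetized with sodium pentobarbital (50 mg/kg ip), left femoral vein cannulated. About 15 µCi of 18F tracer (specific activity 750-2000 Ci/mmol) in 0.3 mL 10% ethanol saline given iv. Sacrificed in CO2 at 30 or 120 min (n = 5 per time point). Tissues weighed, gamma-counted, decay-corrected, and expressed as %ID/g ± SD.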

Blood [3] = test: Biodistribution in Sprague-Dawley rat blood at 15 uCi, iv after 30 mins; assay type: ADME, organism-based; settings: in vivo, 0.5 h; method in brief: as §1
Heart [4] = test: Biodistribution in Sprague-Dawley rat heart at 15 uCi, iv after 30 mins; assay type: ADME, organism-based; settings: in vivo, 0.5 h; method in brief: as §1
Heart [5] = test: Biodistribution in Sprague-Dawley rat heart at 15 uCi, iv after 120 mins; assay type: ADME, organism-based; settings: in vivo, 2 h; method in brief: as §1
Lung [6] = test: Biodistribution in Sprague-Dawley rat lung at 15 uCi, iv after 30 mins; assay type: ADME, organism-based; settings: in vivo, 0.5 h; method in brief: as §1
Lung [7] = test: Biodistribution in Sprague-Dawley rat lung at 15 uCi, iv after 120 mins; assay type: ADME, organism-based; settings: in vivo, 2 h; method in brief: as §1
Liver [8] = test: Biodistribution in Sprague-Dawley rat liver at 15 uCi, iv after 30 mins; assay type: ADME, organism-based; settings: in vivo, 0.5 h; method in brief: as §1
Liver [9] = test: Biodistribution in Sprague-Dawley rat liver at 15 uCi, iv after 120 mins; assay type: ADME, organism-based; settings: in vivo, 2 h; method in brief: as §1
Spleen [10] = test: Biodistribution in Sprague-Dawley rat spleen at 15 uCi, iv after 30 mins; assay type: ADME, organism-based; settings: in vivo, 0.5 h; method in brief: as §1
Spleen [11] = test: Biodistribution in Sprague-Dawley rat spleen at 15 uCi, iv after 120 mins; assay type: ADME, organism-based; settings: in vivo, 2 h; method in brief: as §1
Kidney [12] = test: Biodistribution in Sprague-Dawley rat kidney at 15 uCi, iv after 30 mins; assay type: ADME, organism-based; settings: in vivo, 0.5 h; method in brief: as §1
Kidney [13] = test: Biodistribution in Sprague-Dawley rat kidney at 15 uCi, iv after 120 mins; assay type: ADME, organism-based; settings: in vivo, 2 h; method in brief: as §1
Femur [14] = test: Biodistribution in Sprague-Dawley rat femur at 15 uCi, iv after 30 mins; assay type: ADME, organism-based; settings: in vivo, 0.5 h; method in brief: as §1
Femur [15] = test: Biodistribution in Sprague-Dawley rat femur at 15 uCi, iv after 120 mins; assay type: ADME, organism-based; settings: in vivo, 2 h; method in brief: as §1
Muscle tissue [16] = test: Biodistribution in Sprague-Dawley rat muscle at 15 uCi, iv after 30 mins; assay type: ADME, organism-based; settings: in vivo, 0.5 h; method in brief: as §1
Muscle tissue [17] = test: Biodistribution in Sprague-Dawley rat muscle at 15 uCi, iv after 120 mins; assay type: ADME, organism-based; settings: in vivo, 2 h; method in brief: as §1
Brain [18] = test: Biodistribution in Sprague-Dawley rat brain at 15 uCi, iv after 30 mins; assay type: ADME, organism-based; settings: in vivo, 0.5 h; method in brief: as §1
Brain [19] = test: Biodistribution in Sprague-Dawley rat brain at 15 uCi, iv after 120 mins; assay type: ADME, organism-based; settings: in vivo, 2 h; method in brief: as §1

IC50 [1]: 60 nM
SMILES: CCCCc1ccc(COc2oc3ccccc3c(=O)c2C)cc1

IC50 [1]: 52 nM
SMILES: Cc1c(SCc2ccc(C(C)(C)C)cc2)oc2ccccc2c1=O

IC50 [1]: 57 nM
SMILES: CCCCc1ccc(CNc2oc3ccccc3c(=O)c2C)cc1

Drug uptake (Blood [2]): 0.06 % ID/g
Drug uptake (Blood [3]): 0.11 % ID/g
Drug uptake (Heart [4]): 2.24 % ID/g
Drug uptake (Heart [5]): 1.52 % ID/g
Drug uptake (Lung [6]): 0.32 % ID/g
Drug uptake (Lung [7]): 0.12 % ID/g
Drug uptake (Liver [8]): 2 % ID/g
Drug uptake (Liver [9]): 0.6 % ID/g
Drug uptake (Spleen [10]): 0.41 % ID/g
Drug uptake (Spleen [11]): 0.09 % ID/g
Drug uptake (Kidney [12]): 1.93 % ID/g
Drug uptake (Kidney [13]): 0.59 % ID/g
Drug uptake (Femur [14]): 0.36 % ID/g
Drug uptake (Femur [15]): 0.74 % ID/g
Drug uptake (Muscle tissue [16]): 0.06 % ID/g
Drug uptake (Muscle tissue [17]): 0.09 % ID/g
Drug uptake (Brain [18]): 0.26 % ID/g
Drug uptake (Brain [19]): 0.17 % ID/g
SMILES: Cc1c(SCc2ccc(CCCC[18F])cc2)oc2ccccc2c1=O

IC50 [1]: 16 nM
SMILES: Cc1c(SCc2ccc(OCC(C)F)cc2)oc2ccccc2c1=O (stereo unspecified)

IC50 [1]: 52 nM
SMILES: CCCCc1ccc(CSc2oc3ccccc3c(=O)c2C)cc1

Second part, the molecule before the results:

SMILES: Cc1c(NCc2ccc(CCCCF)cc2)oc2ccccc2c1=O
IC50 [1]: 133 nM

SMILES: Cc1c(OCc2ccc(CCCCF)cc2)oc2ccccc2c1=O
IC50 [1]: 33 nM

SMILES: Cc1c(SCc2ccc(CCCCOCCF)cc2)oc2ccccc2c1=O
IC50 [1]: 197 nM

SMILES: CC(C)(C)c1ccc(CCOc2ncnc3ccccc23)cc1 [FENAZAQUIN]
IC50 [1]: 90 nM

SMILES: C=C(C)[C@H]1Cc2c(ccc3c2O[C@@H]2COc4cc(OC)c(OC)cc4[C@@H]2C3=O)O1 [ROTENONE]
IC50 [1]: 16 nM

SMILES: Cc1c(SCc2ccc(COCCF)cc2)oc2ccccc2c1=O
IC50 [1]: 15 nM

SMILES: Cc1c(SCc2ccc(CCCCF)cc2)oc2ccccc2c1=O
IC50 [1]: 9 nM

SMILES: CC(C)(C)c1ccc(CSc2cnn(C(C)(C)C)c(=O)c2Cl)cc1 [PYRIDABEN]
IC50 [1]: 8 nM
